Test results reported in ChEMBL document CHEMBL4422650, “Design and synthesis of biotinylated cardiac glycosides for probing Nur77 protein inducting pathway” (Bioorg Med Chem Lett, 2019).
Calls of active or inactive are those of the source. The rule behind the calls is not given here.

Columns and labels:
[1] = Cytotoxicity against human NIH-H460 cells assessed as cell viability at 50 nM after 48 hrs by MTT assay relative to control
Homo sapiens = species on record: Homo sapiens; test: Induction of Nur77 expression in human NIH-H460 cells AT 20 nM after 3 hrs by Western blot analysis; assay type: functional, cell-based
Summary of the method: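 NIH-H460 cancer cells were exposed to probes at 20 nM for 3 h. Nur77 protein was detected by western blotting with an anti-Nur77 antibody. DMSO served as the blank, and the underivatized biotin linker hydrazides were the negative controls.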

[2] = biological target: Streptavidin (Streptomyces avidinii) (UniProt P22629); test: Binding affinity to Streptomyces avidinii streptavidin at 1 mM after 2 hrs by HABA dye-based UV-vis spectroscopic analysis
Streptavidin (Streptomyces avidinii), sequence (P22629 whole entry): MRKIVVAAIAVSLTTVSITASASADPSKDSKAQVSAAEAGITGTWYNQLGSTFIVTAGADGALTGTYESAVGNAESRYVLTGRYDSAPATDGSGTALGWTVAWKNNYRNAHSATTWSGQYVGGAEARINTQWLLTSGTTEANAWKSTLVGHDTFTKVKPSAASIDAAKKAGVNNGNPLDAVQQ

Structure (SMILES): NNC(=O)COCCOCCNC(=O)CCCC[C@@H]1SC[C@@H]2NC(=O)N[C@@H]21
- viability at 48 h, 0.05 µM [1]: > 90%

Structure (SMILES): C[C@@H]1O[C@@H](O[C@H]2CC[C@]3(/C=N/NC(=O)COCCOCCNC(=O)CCCC[C@@H]4SC[C@@H]5NC(=O)N[C@@H]54)[C@H]4C[C@@H](O)[C@]5(C)[C@@H](C6=CC(=O)OC6)CC[C@]5(O)[C@@H]4CC[C@]3(O)C2)[C@H](O)[C@H](O)[C@H]1O
- Activity (Homo sapiens): Active
- viability at 48 h, 0.05 µM [1]: > 90%

Structure (SMILES): C[C@@H]1O[C@@H](O[C@H]2CC[C@]3(/C=N/NC(=O)COCCOCCOCCNC(=O)CCCC[C@@H]4SC[C@@H]5NC(=O)N[C@@H]54)[C@H]4C[C@@H](O)[C@]5(C)[C@@H](C6=CC(=O)OC6)CC[C@]5(O)[C@@H]4CC[C@]3(O)C2)[C@H](O)[C@H](O)[C@H]1O
- Activity (Homo sapiens): Active
- viability at 48 h, 0.05 µM [1]: > 90%

Structure (SMILES): C[C@@H]1O[C@@H](O[C@H]2CC[C@]3(/C=N/NC(=O)CCCC[C@@H]4SC[C@@H]5NC(=O)N[C@@H]54)[C@H]4C[C@@H](O)[C@]5(C)[C@@H](C6=CC(=O)OC6)CC[C@]5(O)[C@@H]4CC[C@]3(O)C2)[C@H](O)[C@H](O)[C@H]1O
- Activity (Homo sapiens): Active
- viability at 48 h, 0.05 µM [1]: > 90%

Structure (SMILES): C[C@@H]1O[C@@H](O[C@H]2CC[C@]3(/C=N/NC(=O)CCCNC(=O)CCCC[C@@H]4SC[C@@H]5NC(=O)N[C@@H]54)[C@H]4C[C@@H](O)[C@]5(C)[C@@H](C6=CC(=O)OC6)CC[C@]5(O)[C@@H]4CC[C@]3(O)C2)[C@H](O)[C@H](O)[C@H]1O
- Activity (Homo sapiens): Active
- viability at 48 h, 0.05 µM [1]: > 90%

Structure (SMILES): C[C@@H]1O[C@@H](O[C@H]2CC[C@]3(/C=N/NC(=O)COCCNC(=O)CCCC[C@@H]4SC[C@@H]5NC(=O)N[C@@H]54)[C@H]4C[C@@H](O)[C@]5(C)[C@@H](C6=CC(=O)OC6)CC[C@]5(O)[C@@H]4CC[C@]3(O)C2)[C@H](O)[C@H](O)[C@H]1O
- viability at 48 h, 0.05 µM [1]: > 90%

Structure (SMILES): C[C@@H]1O[C@@H](O[C@H]2CC[C@]3(C=O)[C@H]4C[C@@H](O)[C@]5(C)[C@@H](C6=CC(=O)OC6)CC[C@]5(O)[C@@H]4CC[C@]3(O)C2)[C@H](O)[C@H](O)[C@H]1O
- Activity (Homo sapiens): Active

Structure (SMILES): C[C@H]1O[C@@H](O[C@H]2CC[C@]3(/C=N/NC(=O)CCCNC(=O)CCCC[C@@H]4SC[C@@H]5NC(=O)N[C@@H]54)[C@H]4C[C@@H](O)[C@]5(C)[C@@H](C6=CC(=O)OC6)CC[C@]5(O)[C@@H]4CC[C@]3(O)C2)[C@H](O)[C@H](O)[C@H]1O
- Activity (Homo sapiens): Active
- viability at 48 h, 0.05 µM [1]: > 90%

Structure (SMILES): NNC(=O)CCCCCNC(=O)CCCC[C@@H]1SC[C@@H]2NC(=O)N[C@@H]21
- viability at 48 h, 0.05 µM [1]: > 90%

Structure (SMILES): C[C@@H]1O[C@@H](O[C@H]2CC[C@]3(/C=N/NC(=O)CCCCCCCNC(=O)CCCC[C@@H]4SC[C@@H]5NC(=O)N[C@@H]54)[C@H]4C[C@@H](O)[C@]5(C)[C@@H](C6=CC(=O)OC6)CC[C@]5(O)[C@@H]4CC[C@]3(O)C2)[C@H](O)[C@H](O)[C@H]1O
- Activity (Homo sapiens): Active
- viability at 48 h, 0.05 µM [1]: > 90%

Structure (SMILES): C[C@H]1O[C@@H](O[C@H]2CC[C@]3(C=O)[C@H]4C[C@@H](O)[C@]5(C)[C@@H](C6=CC(=O)OC6)CC[C@]5(O)[C@@H]4CC[C@]3(O)C2)[C@H](O)[C@H](O)[C@H]1O
- Activity (Homo sapiens): Active

Structure (SMILES): C[C@H]1O[C@@H](O[C@H]2CC[C@]3(/C=N/NC(=O)CCCCCCCNC(=O)CCCC[C@@H]4SC[C@@H]5NC(=O)N[C@@H]54)[C@H]4C[C@@H](O)[C@]5(C)[C@@H](C6=CC(=O)OC6)CC[C@]5(O)[C@@H]4CC[C@]3(O)C2)[C@H](O)[C@H](O)[C@H]1O
- Activity (Homo sapiens): Active
- viability at 48 h, 0.05 µM [1]: > 90%
- Activity [2]: Active

Structure (SMILES): C[C@H]1O[C@@H](O[C@H]2CC[C@]3(/C=N/NC(=O)CNC(=O)CCCC[C@@H]4SC[C@@H]5NC(=O)N[C@@H]54)[C@H]4C[C@@H](O)[C@]5(C)[C@@H](C6=CC(=O)OC6)CC[C@]5(O)[C@@H]4CC[C@]3(O)C2)[C@H](O)[C@H](O)[C@H]1O
- Activity (Homo sapiens): Active
- viability at 48 h, 0.05 µM [1]: > 90%

Structure (SMILES): C[C@H]1O[C@@H](O[C@H]2CC[C@]3(/C=N/NC(=O)CCCC[C@@H]4SC[C@@H]5NC(=O)N[C@@H]54)[C@H]4C[C@@H](O)[C@]5(C)[C@@H](C6=CC(=O)OC6)CC[C@]5(O)[C@@H]4CC[C@]3(O)C2)[C@H](O)[C@H](O)[C@H]1O
- viability at 48 h, 0.05 µM [1]: > 90%

Structure (SMILES): C[C@H]1O[C@@H](O[C@H]2CC[C@]3(/C=N/NC(=O)COCCOCCNC(=O)CCCC[C@@H]4SC[C@@H]5NC(=O)N[C@@H]54)[C@H]4C[C@@H](O)[C@]5(C)[C@@H](C6=CC(=O)OC6)CC[C@]5(O)[C@@H]4CC[C@]3(O)C2)[C@H](O)[C@H](O)[C@H]1O
- Activity (Homo sapiens): Active
- viability at 48 h, 0.05 µM [1]: > 90%

Structure (SMILES): C[C@@H]1O[C@@H](O[C@H]2CC[C@]3(/C=N/NC(=O)CNC(=O)CCCC[C@@H]4SC[C@@H]5NC(=O)N[C@@H]54)[C@H]4C[C@@H](O)[C@]5(C)[C@@H](C6=CC(=O)OC6)CC[C@]5(O)[C@@H]4CC[C@]3(O)C2)[C@H](O)[C@H](O)[C@H]1O
- Activity (Homo sapiens): Active
- viability at 48 h, 0.05 µM [1]: > 90%

Structure (SMILES): C[C@H]1O[C@@H](O[C@H]2CC[C@]3(/C=N/NC(=O)CCCCCNC(=O)CCCC[C@@H]4SC[C@@H]5NC(=O)N[C@@H]54)[C@H]4C[C@@H](O)[C@]5(C)[C@@H](C6=CC(=O)OC6)CC[C@]5(O)[C@@H]4CC[C@]3(O)C2)[C@H](O)[C@H](O)[C@H]1O
- Activity (Homo sapiens): Active
- viability at 48 h, 0.05 µM [1]: > 90%

Structure (SMILES): C[C@H]1O[C@@H](O[C@H]2CC[C@]3(/C=N/NC(=O)COCCNC(=O)CCCC[C@@H]4SC[C@@H]5NC(=O)N[C@@H]54)[C@H]4C[C@@H](O)[C@]5(C)[C@@H](C6=CC(=O)OC6)CC[C@]5(O)[C@@H]4CC[C@]3(O)C2)[C@H](O)[C@H](O)[C@H]1O
- Activity (Homo sapiens): Active
- viability at 48 h, 0.05 µM [1]: > 90%

Structure (SMILES): C[C@@H]1O[C@@H](O[C@H]2CC[C@]3(/C=N/NC(=O)CCCCCNC(=O)CCCC[C@@H]4SC[C@@H]5NC(=O)N[C@@H]54)[C@H]4C[C@@H](O)[C@]5(C)[C@@H](C6=CC(=O)OC6)CC[C@]5(O)[C@@H]4CC[C@]3(O)C2)[C@H](O)[C@H](O)[C@H]1O
- Activity (Homo sapiens): Active
- viability at 48 h, 0.05 µM [1]: > 90%
- Activity [2]: Active

Structure (SMILES): C[C@H]1O[C@@H](O[C@H]2CC[C@]3(/C=N/NC(=O)COCCOCCOCCNC(=O)CCCC[C@@H]4SC[C@@H]5NC(=O)N[C@@H]54)[C@H]4C[C@@H](O)[C@]5(C)[C@@H](C6=CC(=O)OC6)CC[C@]5(O)[C@@H]4CC[C@]3(O)C2)[C@H](O)[C@H](O)[C@H]1O
- Activity (Homo sapiens): Active
- viability at 48 h, 0.05 µM [1]: > 90%
